Measurements gathered from unrelated publications.
Each line is one published result; the experiments were not run side by side.
Target: Adenosine receptor A2a (ADORA2A, Homo sapiens, UniProt P29274)

| SMILES | test | conditions | Ki [nM] |
| --- | --- | --- | --- |
| CNC(=O)c1csc(Nc2cccc(C)n2)n1 | ligand displacement, radioligand | cell membranes | 7100 |
| CCCCN1CCCn2c1nc1c2c(=O)n(CCC)c(=O)n1CCC | ligand displacement, radioligand | cell membranes | 1390 |
| Oc1cccc(Nc2nc(-c3ccc(F)cc3F)cs2)c1 | cell-free assay | – | 5100 |
| C#CCCCCC(=O)NCCNC(=O)COc1ccc(-c2nc3c([nH]2)c(=O)n(CCC)c(=O)n3CCC)cc1 | ligand displacement, radioligand | cell membranes | 23.2 |
| CCNC(=O)[C@H]1O[C@@H](n2cnc3c(N)nc(NN=C[C@H]4CCC=CO4)nc32)[C@H](O)[C@@H]1O | ligand displacement, radioligand | – | 3.76 |
| c1coc(-c2nc3cc(CCN4CCOCC4)ccc3o2)c1 | ligand displacement, radioligand | cell membranes | 11000 |
| CSC[C@@]12C[C@@H]1[C@@H](n1cnc3c(N)nc(I)nc31)[C@H](O)[C@@H]2O | ligand displacement, radioligand | – | 3120 |
| Cc1cccc(-c2nc(N)n(C(=O)CCc3ccccc3)n2)c1 | ligand displacement, radioligand | cell membranes | 250 |
| CC(C)CN1CCCn2c1nc1c2c(=O)n(C)c(=O)n1C | ligand displacement, radioligand | cell membranes | 930 |
| CNC(=O)[C@@]12C[C@@H]1[C@@H](n1cnc3c(NCc4cccc(C#CCCCc5cn(-c6ccc(F)c(N)c6)nn5)c4)nc(Cl)nc31)[C@H](O)[C@@H]2O | ligand displacement, radioligand | cell membranes | 2730 |
| c1ccc2[nH]c(-c3nc4ccccc4[nH]3)nc2c1 | ligand displacement, radioligand | cell membranes | 140 |
| c1coc(-c2nc3cc(CN4CCCCC4)ccc3o2)c1 | ligand displacement, radioligand | cell membranes | 19000 |
